Screening data from PubChem BioAssay.
Compounds with a hit are over-represented: about 1.8% of the library has one in this group of screens.
iPSC survival up: hiPSC single-cell survival enhancement; survival enhancement, % at 20 µM; ATPlite luminescence; 100% = ROCK inhibitor wells, 0% = DMSO; 360,000 tested, 0.044% active; in the data active = survival enhancement above about 18%;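 also: cells exposed to compounds for 16 hours before the ATP read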
Lipid droplet: hepatic lipid droplet formation modulation; AML12 mouse hepatocytes, oleate lipid droplets, BODIPY imaging; inhibition, % at 6.5 µM; 240,000 tested, 0.4% active;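 active = lipid droplet intensity inhibited by at least 50%, with more than 500 cells counted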
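Test system: AML12 hepatocytes (mouse); reagent: oleate loading, 100 µM; dosing: one dose, 6.5 µM compound; incubation: overnight exposure; signal: fluorescence imaging, 20x objective, two fields per well; read-out basis: % inhibition of corrected integrated BODIPY droplet signal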
Gli-Sufu antag: Gli-Sufu pathway antagonism | inhibition, % at 5 µM | Sufu-KO-LIGHT fibroblasts, Gli luciferase reporter luminescence | AID 588413 | 340,000 tested, 0.74% active;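 active = inhibition above about 55%, limit read from the data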;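 also: 0% = DMSO-treated cells and 100% = wells with medium but no cells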
H9c2 TAG inh: inhibitors of triacylglycerol accumulation; AID 651582; inhibition, % at 12.5 µM; 230,000 tested, 0.66% active; H9c2 cells, Nile Red lipid (TAG) fluorescence; cells loaded with 200 µM oleic acid;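 active = pattern-corrected inhibition of lipid staining of at least 50% with the nuclear-stain viability signal not falling by more than 50%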;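 also: 0% = DMSO wells and 100% = triacsin C control wells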
Jurkat NFkB inh: lowers PMA/ionomycin-induced NF-kB signal in Jurkat cells; inhibition, % at 4 µM; 330,000 tested, 0.53% active; PMA/ionomycin-induced NF-kB luciferase reporter, luminescence; in the data active = inhibition above about 50%
697 NFkB inh: lowers PMA/ionomycin-induced NF-kB signal in 697 B cells; 697 B-cell NF-kB luciferase reporter, 16 h; inhibition, % at 4 µM; AID 435022; 330,000 tested, 0.33% active; in the data active = inhibition above about 35%
Hep lipid conf: confirmation of inhibitors of hepatic lipid droplet formation. AML12 mouse hepatocytes, BODIPY lipid droplet imaging; droplets induced with 100 µM oleic acid. inhibition, % at 5.2 µM. AID 463183. shares compounds with Lipid droplet. 870 tested, 65% active;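 active = inhibition of lipid droplet metric at least 50%, with more than 300 cells in each of four replicates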;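 also: plate controls were DMSO with oleic acid for no effect and 5 µM Triacsin-C for full effect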
AML12 tox img: toxic to AML12 mouse hepatocytes in counter-screen; z-score at 5 µM; AID 463200; shares compounds with Lipid droplet; 870 tested, 3% active; DAPI nuclear morphology cytotoxicity imaging; active compounds read high; cells fed 100 µM oleate overnight; in the data active = z-score above about 6.3;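 also: compound exposure lasted overnight at 37 °C before fixation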
AML12 tox ATP: AML12 hepatocyte cytotoxicity, confirmed; AML12 mouse hepatocyte viability, ATP luminescence; cells loaded with 100 µM oleic acid; 530 tested, under 10 active; shares compounds with Lipid droplet; AID 463219; cytotoxicity, % at 50 µM;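 active = cytotoxicity above 50% in each of four replicates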;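 also: compound exposure lasted overnight at 37 °C before the ATP read; 0% = DMSO-treated cells and 100% = wells with no cells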
Starred values were filed as active, the others as inactive; . = no result given.

SMILES	iPSC survival up	Lipid droplet	Gli-Sufu antag	H9c2 TAG inh	Jurkat NFkB inh	697 NFkB inh	Hep lipid conf	AML12 tox img	AML12 tox ATP
O=C(Cc1cccc2ccccc12)Nc1nc2ccccc2[nH]1	-1	-9	9	.	-7	5	.	.	.
Cc1cc2nn(-c3ccc(Cl)cc3)nc2cc1N	-1	62*	-20	.	-53	-44	73*	0.24	49
C=C(C)[C@@H]1CC[C@]2(C(=O)O)CC[C@]3(C)C(CCC4[C@@]5(C)CC[C@H](O)C(C)(C)C5CC[C@]43C)C12 (stereo partly specified)	0	58*	-23	.	0	-18	20	0.66	.
COc1ccc(C(=O)NC(C(=O)NCC2(N3CCCCC3)CCCCC2)C(C)C)cc1 (stereo unspecified)	-2	.	-1	2	-5	-6	.	.	.
CCc1ccc(C(=O)CSc2nc3cc(S(=O)(=O)N4CCOCC4)ccc3n2CC)cc1	0	115*	0	.	-1	-2	22	-0.57	.
O=C(CSc1ncn[nH]1)Nc1ccc(S(=O)(=O)Nc2ncccn2)cc1	0	6	7	-9	-1	35	.	.	.
Cc1cccc(-n2ncc3c2CCCC3NC(=O)CN2CCOC2=O)c1C (stereo unspecified)	0	-3	-11	.	4	-1	.	.	.
CC1CC(C)CN(C(=O)c2ccc3c(c2NCCO)C(=O)c2ccccc2C3=O)C1 (stereo unspecified)	3	91*	19	127*	-7	-2	115*	-0.98	37
O=C(Cn1cncn1)NCCCc1ccccc1	1	.	2	0	-2	-7	.	.	.
Cc1cc(C)c(NS(=O)(=O)c2ccc(NC(=O)/C=C/C(=O)O)cc2)c(C)c1	.	1	.	.	-6	-7	.	.	.
Cc1cc(NCc2ccccn2)nc2ccccc12	-1	11	-2	.	-9	-3	.	.	.
CCOC(=O)c1ccc(NC(=O)COc2ccc(S(=O)(=O)NC(C)(C)C)cc2)cc1	-1	96*	-1	21	9	20	107*	-0.023	3
CCCCN(CCCNC(=O)Cn1nc(CC)n2c(cc3sc(C)cc32)c1=O)Cc1ccccc1	0	69*	38	.	17	-24	89*	-0.5	15
CCOc1ccccc1Nc1nnc(SC(C)C(=O)Nc2nc(-c3ccccc3)cs2)s1 (stereo unspecified)	2	75*	-5	.	-2	-35	105*	-0.2	7
CCCC(=O)Nc1ccc2nn(-c3ccc(OC)cc3)nc2c1	0	-3	-68	3	-130	-190	.	.	.
c1ccc(Oc2cccc(CN3CCCCC3)c2)cc1	2	56*	9	.	-8	13	-4	0.1	.
COc1cc2c(cc1NC(=O)CSc1nc3ccc(C)cc3[nH]1)oc1ccccc12	.	52*	.	.	-9	1	99*	-0.06	.
Cc1c(CC(=O)NCCCC(=O)O)c(=O)oc2cc3oc4c(c3cc12)CCCC4	0	-5	-2	.	-7	-13	.	.	.
COc1ccc(C(=O)COC(=O)c2ccc(N(C)C)cc2)cc1	0	4	-24	3	-51	13	.	.	.
CC(C)COc1cccc(-c2cc(C(=O)Nc3ccon3)c3ccccc3n2)c1	1	50*	40	.	7	5	81*	0.025	-10
Nc1nc(-c2ccccc2)c(N=Nc2ccccc2Cl)s1	-1	104*	2	.	0	-10	114*	-0.57	32
CCc1ccccc1NC(=O)COc1ccc(C(=S)N2CCCC2)cc1	-1	55*	1	5	11	14	38	0.095	.
CCn1c(=O)n(CC)c2cc(N)ccc21	0	54*	-3	-5	1	18	23	-0.51	.
CCOC(=O)c1ccc(NC(=O)CN(Cc2ccc(Cl)cc2)S(C)(=O)=O)cc1	0	50*	1	.	3	15	76*	-0.59	2
CCOc1ccc(CCNC(=O)c2ccc3ccccc3n2)cc1OCC	1	78*	5	43	-1	-31	107*	-0.78	22
SMILES	iPSC survival up	Lipid droplet	Gli-Sufu antag	H9c2 TAG inh	Jurkat NFkB inh	697 NFkB inh	Hep lipid conf	AML12 tox img	AML12 tox ATP
O=C(Cn1nc(-c2cccc(Cl)c2)ccc1=O)Nc1ccc(C(=O)NC2CC2)cc1	-1	52*	6	14	11	-5	87*	0.0057	13
CC(C)C[C@H]1CNC(=S)N1CC1CCCN1C[C@H](CC(C)C)N1C[C@H](Cc2ccc(O)cc2)N(CC2CCCCCC2)C1=S (stereo partly specified)	-1	.	7	139	.	.	.	.	.
Cc1ccc(C2=NC3(CCCCC3)N=C2SCC(=O)Nc2ccc3c(c2)OCCO3)cc1	-3	54*	-2	29	1	8	70*	-0.27	-9
O=C(CSc1nc(O)cc(=O)[nH]1)N1c2ccccc2Sc2ccccc21	0	56*	5	.	-27	5	9	0.47	.
CC(=O)Nc1ccc(-c2csc(NC(=O)Cc3ccccc3F)n2)cc1	1	58*	-30	.	-12	6	75*	-0.2	-5
CC(C)CNC(=O)c1c(N)n(/N=C/c2ccccn2)c2nc3ccccc3nc12	1	8	27	42	-5	-46	.	.	.
CC(C)(C)c1cc(N2CCOCC2)n2ncc(-c3ccc(Cl)cc3)c2n1	0	.	-21	.	-16	-11	.	.	.
Cc1cc(C)c(NC(=O)CNC(=O)COC(=O)Cc2ccccc2C)c(C)c1	2	.	-10	-1	-13	-17	.	.	.
CSc1ccc(CN2CCN(C3CCCC3)C(CCO)C2)cc1 (stereo unspecified)	0	55*	26	-2	15	12	-3	-0.55	.
OC(COc1ccc2cc(Br)ccc2c1)Cn1ccnc1 (stereo unspecified)	1	53*	.	.	1	-5	27	-0.39	.
Fc1cccc(/C=N/Nc2ccccn2)c1	1	-5	-37	6	-54	-61	.	.	.
CCc1ccc(NC(=O)CSc2nnc(C)c(=O)n2N)cc1	1	58*	2	29	-9	-27	89*	0.19	11
O=C(COc1ccc(Cl)cc1)NNC(=O)C(=O)NC1CCCCC1	0	-2	3	-2	18	9	.	.	.
O=C(COc1ccc(Br)cc1)Nc1ccccc1C(=O)NC1CC1	1	.	0	2	20	-13	.	.	.
COc1ccc(C(=O)NC2CCCCCC2)cc1S(=O)(=O)N1CCCc2ccccc21	-1	11	10	47	-14	-35	.	.	.
